Measurements of several laboratories.
Each line is one published result; the experiments were not run side by side.

SMILES	system	conditions	measurement	value
c1cc([C@H]2CC[C@]3(CC2)OO[C@]2(O3)C3CC4CC(C3)CC2C4)ccc1OCCN1CCOCC1	human, plasma	oral, 800 mg, patients	Cmax	1710 ng/mL
N=C(N)NCCC[C@@H](NC(=O)[C@@H](N)Cc1ccccc1)C(=O)N[C@@H](Cc1ccccc1)C(=O)N[C@@H](CCCCN)C(N)=O	human, plasma	subcutaneous, 5 mg, multiple doses, once daily, patients	Cmax	212 ng/mL
COc1ccc2[nH]cc(CCNc3nccc(Nc4cccc5c4ccn5C)n3)c2c1	mouse, plasma	oral, 28.6 mg/kg	Tmax	15 min
CC[C@H](C)[C@H](NC(=O)[C@H](CC(C)C)NC(=O)[C@H](Cc1c[nH]c2ccccc12)NC(=O)[C@H](CCC(N)=O)NC(=O)[C@@H](NC(=O)[C@H](Cc1ccccc1)NC(=O)[C@H](C)NC(=O)[C@H](CCCCNC(=O)COCCOCCNC(=O)COCCOCCNC(=O)CC[C@H](NC(=O)CCCCCCCCCCCCCCCCCCC(=O)O)C(=O)O)NC(=O)[C@H](CCC(N)=O)NC(=O)[C@H](C)NC(=O)[C@@H](NC(=O)[C@H](CCCCN)NC(=O)[C@H](CC(=O)O)NC(=O)[C@H](CC(C)C)NC(=O)C(C)(C)NC(=O)[C@@H](NC(=O)[C@H](CO)NC(=O)[C@H](Cc1ccc(O)cc1)NC(=O)[C@H](CC(=O)O)NC(=O)[C@H](CO)NC(=O)[C@@H](NC(=O)[C@H](Cc1ccccc1)NC(=O)[C@@H](NC(=O)CNC(=O)[C@H](CCC(=O)O)NC(=O)C(C)(C)NC(=O)[C@@H](N)Cc1ccc(O)cc1)[C@@H](C)O)[C@@H](C)O)[C@@H](C)CC)[C@@H](C)CC)C(C)C)C(=O)N[C@@H](C)C(=O)NCC(=O)NCC(=O)N1CCC[C@H]1C(=O)N[C@@H](CO)C(=O)N[C@@H](CO)C(=O)NCC(=O)N[C@@H](C)C(=O)N1CCC[C@H]1C(=O)N1CCC[C@H]1C(=O)N1CCC[C@H]1C(=O)N[C@@H](CO)C(N)=O	human, plasma	subcutaneous, 5 mg, patients	Cmax	379 ng/mL
C[C@H]1O[C@@H](O[C@H]2[C@@H](O)C[C@H](O[C@H]3[C@@H](O)C[C@H](O[C@H]4CC[C@@]5(C)[C@H](CC[C@@H]6[C@@H]5C[C@@H](O)[C@]5(C)[C@@H](C7=CC(=O)OC7)CC[C@]65O)C4)O[C@@H]3C)O[C@@H]2C)C[C@H](O)[C@@H]1O	Caco-2	10 µM, 1 h, pH 7.4	efflux ratio	5.33
C[C@]12CC[C@H](O)CC1=CC[C@@H]1[C@@H]2CC[C@]2(C)C(n3cnc4ccccc43)=CC[C@@H]12.Cl	mouse, plasma	oral, 10 mg/kg	Tmax	25.2 min
CC(=C/C=C/C(C)=C/C(=O)O)/C=C1\CCCc2ccccc21	human, plasma	oral, 5 mg, single dose, fasted, healthy volunteers	Cmax	46.9 ng/mL
COc1cc2c(c(OC)c1OC)-c1ccc(OC)c(=O)cc1[C@@H](NC(C)=O)CC2	Caco-2		efflux ratio	24.5
Cc1nc2c(=O)n(C)c(=O)nc-2n(C)n1	Caco-2		efflux ratio	1
Cc1ccccc1C(=O)NN=Cc1ccc(O)c(Br)c1	mouse, plasma	intraperitoneal, 0.8 mg/kg	Tmax	30 min
N=c1c2c(-c3ccccc3)c(-c3ccccc3)n(Cc3ccccc3)c2ncn1[C@H]1CC[C@H](O)CC1	Caco-2	3 µM, 2 h, pH 7.4	efflux ratio	10
C[C@]12CC[C@H](n3ccnc3)CC1=CC[C@@H]1[C@@H]2CC[C@]2(C)C(n3cnc4ccccc43)=CC[C@@H]12.Cl.Cl	male CD-1 mouse, plasma	oral, 10 mg/kg	Tmax	1040 min
